Results reported in ChEMBL document CHEMBL4359929, “Piperidine and piperazine inhibitors of fatty acid amide hydrolase targeting excitotoxic pathology” (Bioorg Med Chem, 2019).
pIC50: −log10 of the molar value. Activity calls are given as the source filed them. No cut-off for these calls is given here.

Columns and labels:
[1] = target: Cannabinoid receptor 2 (Homo sapiens) (UniProt P34972); experiment: Displacement of [3H]CP55940 from human CB2 receptor expressed in HEK293 cells by competition-equilibrium binding analysis; assay type: cell-based
Sequence of Cannabinoid receptor 2 (Homo sapiens) (P34972 whole entry): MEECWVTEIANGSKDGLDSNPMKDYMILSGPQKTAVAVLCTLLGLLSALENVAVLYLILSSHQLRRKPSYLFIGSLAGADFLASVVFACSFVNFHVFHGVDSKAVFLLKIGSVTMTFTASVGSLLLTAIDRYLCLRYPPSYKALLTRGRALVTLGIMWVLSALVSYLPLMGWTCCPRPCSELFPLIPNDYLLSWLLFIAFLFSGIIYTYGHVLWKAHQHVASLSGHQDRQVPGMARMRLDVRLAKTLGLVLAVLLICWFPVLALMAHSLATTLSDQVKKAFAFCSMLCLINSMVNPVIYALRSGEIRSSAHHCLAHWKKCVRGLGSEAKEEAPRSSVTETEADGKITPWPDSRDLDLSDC
How it was run: (§1)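 HEK293 cell membranes expressing mouse or human CB2; competition-equilibrium binding against [3H]CP-55,940.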

[2] = Stability in rat plasma assessed as half life; assay type: ADME, cell-free
How it was run: (§2)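 Stability assessed as half-life in human, rat and mouse plasma and gastric fluid, and in human, rat and mouse liver microsomal preparations.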

[3] = Stability in human liver microsomes assessed as half life; assay type: ADME, Microsome; how it was run: as §2
[4] = Stability in mouse gastric fluid assessed as half life; assay type: ADME, tissue-based, Gastric juice; how it was run: as §2
[5] = target: T1, Fatty-acid amide hydrolase 1 (Homo sapiens, UniProt O00519); experiment: Inhibition of human recombinant MBP-tagged FAAH expressed in Escherichia coli cells using AAMCA as substrate incubated for 15 mins followed by substrate addition and measured after every 20 mins for 4 hrs by fluorescence based assay
T1 sequence (O00519 whole entry): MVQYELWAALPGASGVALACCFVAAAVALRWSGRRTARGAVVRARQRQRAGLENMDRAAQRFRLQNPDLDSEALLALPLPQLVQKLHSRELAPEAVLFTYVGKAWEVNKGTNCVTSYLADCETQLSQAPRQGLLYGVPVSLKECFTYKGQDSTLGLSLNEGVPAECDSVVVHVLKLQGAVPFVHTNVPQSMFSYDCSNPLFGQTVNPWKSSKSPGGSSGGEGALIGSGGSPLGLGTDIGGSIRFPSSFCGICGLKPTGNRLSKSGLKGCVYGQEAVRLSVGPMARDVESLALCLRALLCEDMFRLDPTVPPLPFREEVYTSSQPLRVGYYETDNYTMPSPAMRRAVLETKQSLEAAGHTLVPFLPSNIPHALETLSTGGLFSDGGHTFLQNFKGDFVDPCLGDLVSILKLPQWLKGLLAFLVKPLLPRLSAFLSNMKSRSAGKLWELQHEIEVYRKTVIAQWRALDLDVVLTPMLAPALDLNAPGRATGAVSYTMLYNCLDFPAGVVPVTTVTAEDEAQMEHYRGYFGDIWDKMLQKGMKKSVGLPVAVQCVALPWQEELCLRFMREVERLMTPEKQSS
How it was run: (§3)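 Fluorescent enzyme assay in throughput format. Human recombinant FAAH or purified rat FAAH used arachidonoyl 7-amino-4-methylcoumarin amide as substrate; human recombinant MGL was run by a similar fluorometric procedure.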

[6] = target: Cannabinoid receptor 1 (Rattus norvegicus) (UniProt P20272); experiment: Displacement of [3H]CP55940 from CB1 receptor in rat brain by competition-equilibrium binding analysis; assay type: tissue-based
How it was run: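 Rat brain membranes as CB1 source; competition-equilibrium binding against [3H]CP-55,940.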
Target sequence in this assay (P20272 whole entry): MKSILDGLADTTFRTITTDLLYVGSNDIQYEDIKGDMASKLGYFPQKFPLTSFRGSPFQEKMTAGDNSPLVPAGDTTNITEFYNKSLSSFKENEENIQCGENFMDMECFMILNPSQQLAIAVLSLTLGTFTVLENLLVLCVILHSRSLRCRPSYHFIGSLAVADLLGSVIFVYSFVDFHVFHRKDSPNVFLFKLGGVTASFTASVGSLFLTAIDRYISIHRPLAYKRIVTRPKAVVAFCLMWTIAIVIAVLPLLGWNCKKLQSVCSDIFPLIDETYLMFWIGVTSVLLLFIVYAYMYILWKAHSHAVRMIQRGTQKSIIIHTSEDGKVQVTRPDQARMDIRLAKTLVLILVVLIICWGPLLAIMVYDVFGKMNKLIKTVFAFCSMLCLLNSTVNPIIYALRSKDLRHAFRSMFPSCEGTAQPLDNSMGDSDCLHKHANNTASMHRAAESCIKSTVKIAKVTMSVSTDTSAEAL

[7] = target: Cannabinoid receptor 2 (Mus musculus) (UniProt P47936); experiment: Displacement of [3H]CP55940 from mouse CB2 receptor expressed in HEK293 cells by competition-equilibrium binding analysis; assay type: cell-based; how it was run: as §1
Sequence of Cannabinoid receptor 2 (Mus musculus) (P47936 whole entry): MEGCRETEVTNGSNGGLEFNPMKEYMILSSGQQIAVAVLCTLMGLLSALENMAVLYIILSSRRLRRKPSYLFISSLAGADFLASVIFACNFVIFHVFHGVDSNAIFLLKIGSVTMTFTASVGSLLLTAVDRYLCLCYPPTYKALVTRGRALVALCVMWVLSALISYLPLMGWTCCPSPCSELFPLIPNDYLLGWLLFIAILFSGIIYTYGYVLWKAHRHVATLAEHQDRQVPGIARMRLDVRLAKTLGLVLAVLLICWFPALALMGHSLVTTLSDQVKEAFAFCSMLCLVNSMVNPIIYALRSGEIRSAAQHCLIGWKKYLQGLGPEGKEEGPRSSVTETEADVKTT

[8] = Stability in human plasma assessed as half life; assay type: ADME, cell-free; how it was run: as §2
Monoglyceride lipase = target: T2, Monoglyceride lipase (Homo sapiens, UniProt Q99685); experiment: Inhibition of human recombinant His-tagged MGL expressed in Escherichia coli BL21 DE3 cells using AHMMCE as substrate preincubated with enzyme for 15 mins followed by substrate addition and measured after every 15 mins for 3 hrs by fluorescence based assay; how it was run: as §3
T2 sequence (Q99685 whole entry): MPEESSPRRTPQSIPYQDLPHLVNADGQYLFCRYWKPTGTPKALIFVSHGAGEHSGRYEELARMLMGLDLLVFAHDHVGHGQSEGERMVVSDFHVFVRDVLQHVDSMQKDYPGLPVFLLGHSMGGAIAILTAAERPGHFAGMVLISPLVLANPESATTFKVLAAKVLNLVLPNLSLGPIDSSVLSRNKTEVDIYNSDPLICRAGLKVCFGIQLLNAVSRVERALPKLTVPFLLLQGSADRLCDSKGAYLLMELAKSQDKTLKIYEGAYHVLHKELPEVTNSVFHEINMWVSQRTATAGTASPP

[9] = target: T3, Fatty-acid amide hydrolase 1 (Rattus norvegicus) (UniProt P97612); experiment: Inhibition of FAAH in rat brain membrane at 1 to 10 uM incubated for 30 mins followed by incubation with FP-Rh probe for 45 mins by ABPP assay; assay type: cell membranes
T3 sequence (whole entry): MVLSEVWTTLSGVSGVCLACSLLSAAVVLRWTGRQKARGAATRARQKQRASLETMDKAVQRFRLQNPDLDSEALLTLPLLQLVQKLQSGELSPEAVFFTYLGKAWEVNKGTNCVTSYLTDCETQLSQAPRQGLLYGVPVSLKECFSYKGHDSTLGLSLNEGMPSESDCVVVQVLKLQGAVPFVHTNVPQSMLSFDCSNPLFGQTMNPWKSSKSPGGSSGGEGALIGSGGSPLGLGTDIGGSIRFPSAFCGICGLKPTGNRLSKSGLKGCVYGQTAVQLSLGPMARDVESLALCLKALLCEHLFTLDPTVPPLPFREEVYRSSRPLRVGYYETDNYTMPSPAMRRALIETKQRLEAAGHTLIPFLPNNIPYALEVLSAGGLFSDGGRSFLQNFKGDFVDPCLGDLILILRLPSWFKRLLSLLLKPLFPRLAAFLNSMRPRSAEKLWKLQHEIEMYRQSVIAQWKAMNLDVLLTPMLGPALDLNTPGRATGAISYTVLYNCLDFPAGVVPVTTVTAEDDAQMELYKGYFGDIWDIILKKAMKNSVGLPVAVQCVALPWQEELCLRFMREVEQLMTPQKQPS
How it was run: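 Gel-based competitive ABPP on rat brain membrane homogenates (10 mg/mL protein). Compound at 1 and 10 μM or DMSO for 30 min at room temperature, then 10 μM rhodamine-tagged fluorophosphonate probe for 45 min at room temperature. FAAH was run with a reference FAAH inhibitor at 10 μM as positive control. Serine hydrolase labelling read by in-gel fluorescence.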

[10] = target: Cannabinoid receptor 1 (Rattus norvegicus) (UniProt P20272); experiment: Displacement of [3H]CP55940 from CB1 receptor in rat brain by competition-equilibrium binding analysis
Target sequence in this assay (P20272 whole entry, looked up): as the sequence (P20272 whole entry) above

Homo sapiens = species: Homo sapiens; experiment: Selectivity ratio of IC50 for human full length ABHD6 expressed in Escherichia coli cells to IC50 for human recombinant MBP-tagged FAAH expressed in Escherichia coli cells by fluorescence based assay
[11] = Selectivity ratio of IC50 for human recombinant His-tagged MGL expressed in Escherichia coli BL21 DE3 cells to IC50 for rat recombinant His/GST-tagged FAAH expressed in Escherichia coli cells by fluorescence based assay
[12] = Stability in mouse liver microsomes assessed as half life; assay type: ADME, Microsome; how it was run: as §2

C[C@@H]1CN(c2ccc(F)cc2)CCN1C(=O)Oc1cccc(N2CCS(=O)(=O)CC2)c1
Activity [1]: inactive | half-life [2]: > 60 min | half-life [3]: 15 to 25 min | half-life [4]: > 60 min | pIC50 [5]: 7.93 | Activity [6]: inactive | Activity [7]: inactive | half-life [8]: > 60 min | pIC50 (Monoglyceride lipase): < 6.00 | inhibition [9]: 100% | Activity [10]: inactive | Ratio IC50 (Homo sapiens): > 1000 | Ratio IC50 [11]: > 1000 | half-life [12]: 15 to 25 min

O=C(Oc1cccc(N2CCS(=O)(=O)CC2)c1)N1CCC(c2ccc(N3CCC3)cc2)CC1
Activity [1]: inactive | half-life [2]: > 60 min | half-life [3]: 15 to 25 min | half-life [4]: > 60 min | pIC50 [5]: 8.10 | Activity [6]: inactive | Activity [7]: inactive | half-life [8]: > 60 min | pIC50 (Monoglyceride lipase): < 6.00 | inhibition [9]: 100% | Activity [10]: inactive | Ratio IC50 (Homo sapiens): > 1000 | Ratio IC50 [11]: > 1000 | half-life [12]: 15 to 25 min
